Results on 7 molecules are retold here after PMC10023369 (ACS chemical biology, 2023).

Data set [1] deals with PRC2 components EED and EZH2^WT/EZH2^Y641N (Homo sapiens, UniProt O75530+P40337). The data set is described as follows: Degradation of PRC2 components by western blot in DB cells. The class given is cell-based. To be noted: for Degradation of EED and EZH2^WT/EZH2^Y641N at 96 hr: DB cells, 3 μM for 96 hr. (In general: Immunoblotting shows a protein as a band on a membrane.)
Data set [2] deals with EZH2^WT/EZH2^Y641N. In words: EZH2 degradation by western blot in DB cells. To be noted: % degradation at 3 μM after 24 hr. The class given is cell-based, human. The essentials: (§1)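 DB cells seeded at 800,000 cells/well and dosed from DMSO stock for 24 hr; dose–response 0.01–3 μM. Cells washed with PBS and lysed in Cytobuster with protease inhibitors and benzonase. Normalized lysate boiled with reducing Laemmli buffer, run on 4–15% gels, blotted to PVDF, detected by fluorescence or ECL. Band densitometry normalized to GAPDH, then to DMSO, gave % degradation; EED quantified from lower ~55 kDa band. DC50 from three-parameter fit; Dmax = % degradation at 3 μM, 24 hr.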

A further data set addresses His-tagged EED (Homo sapiens, UniProt O75530). The data set is described as follows: EED binding TR-FRET assay. The note with it: result in words. The essentials: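 EED binding by TR-FRET displacement of a biotinylated EED ligand (15 nM). Mix held EED-6xHis (15 nM), ULight anti-6xHis antibody (10 nM) and Eu-W1024 streptavidin (2 nM). Test compounds run as 10-point dose–response, top final concentration 10 μM. IC50 from three biological replicates ± standard deviation.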
(In general: TR-FRET usually uses a lanthanide donor and a delayed reading to cut background.)

The subject of data set [3] is DB cells. The data set is described as follows: DB cell proliferation analysis. The format is cell-based, human. The note with it: for Reduction of cell growth compared to DMSO: 0.5 μM, 12 days. The essentials: (§2)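 DB cells in RPMI 1640 with 10% FBS (37 °C, 5% CO₂), seeded at 100K cells/mL in 12-well plates. Dosed with 0.01–10 μM or 0.5 μM test compound, or DMSO. Every 3 days, media exchanged, cells split back to seeding density and re-dosed, for up to 12 days. Trypan blue automated counts gave cells/mL and % viability. % proliferation relative to DMSO at each time point; EC50 from four-parameter log(inhibitor) fit.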

The test system of a further data set is SUZ12. The data set is described as follows: SUZ12 degradation by western blot in DB cells. The class given is cell-based, human. The note with it: % degradation at 3 μM after 24 hr. The essentials:
as §1

A further data set concerns H3K27me3. In words: H3K27me3 levels by western blot in DB cells. To be noted: 3 μM for 96 hr. The format is cell-based, human. The method in brief:
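H3K27me3 by western blot: DB cells seeded at 50,000 cells/well and treated with 3 μM test compound or DMSO for 96 hr. PBS-washed cells lysed in Cytobuster with protease inhibitors and benzonase. Samples boiled with reducing Laemmli buffer, separated on 4–15% gels, transferred to PVDF. Densitometry normalized to GAPDH and expressed relative to DMSO.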

For a further data set, the target named is EED (Homo sapiens, UniProt O75530). The data set is described as follows: EED degradation by western blot in DB cells. The class given is cell-based. The method in brief:
as §1

In the next data set the test system is Caco-2. The data set is described as follows: Caco-2 permeability assay. The format is in vitro ADME. On the technique in general: Caco-2 monolayers are a common model of the intestinal barrier.
For data set [4], the system named is DB cells. In words: DB cell viability. The note with it: 12 days, top concentrations tested (5 – 10 μM). The class given is cell-based, human. The essentials:
as §2

In data set [5] the target is biotinylated EED and His-VHL (Homo sapiens, UniProt O75530+P40337). The data set is described as follows: TR-FRET ternary complex formation assay. The format is binding. To be noted: EED-biotin and His-VHL, dose response up to 10 μM. The method in brief:
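Ternary complex TR-FRET: biotinylated EED (residues 1–441, 160 nM) and His-VHL (residues 1–154, 320 nM) with Eu-streptavidin (2 nM) and ULight anti-6xHis (100 nM). Buffer: 20 mM Tris pH 7.5, 150 mM NaCl, Tween 20, 2 mM DTT, 1% DMSO. 10-point three-fold series from 10 μM; 4 h in dark. Read 665/615 ratio (320 nm excitation), minus no-compound wells. Technical triplicates; two independent experiments, standard error.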

Data set [6] is described as follows: Solubility observed in ternary complex assay. The class given is physicochemical. The note with it: above 10 μM in ternary complex assay.
For data set [7], the system named is EZH2^WT/EZH2^Y641N. The note with it: read-out: EZH2^WT/EZH2^Y641N DC50; DB cells; cited from earlier work.
The test system of the next data set is tumor growth. The note with it: once daily intraperitoneal administration, 150 mg/kg; cited from earlier work.
Data set [8] has as its system triple negative breast cancer (TNBC) cells. To be noted: cited from earlier work.

The structures appear in SMILES notation. Like-named read-outs stand apart in the source and are kept apart here. Where a SMILES comes first, the peptide text is derived from it. The star is where a group is joined. Cbz = O=C(OCc1ccccc1)*

Sequence of biotinylated EED and His-VHL (O75530 whole entry, the tested form may be a part): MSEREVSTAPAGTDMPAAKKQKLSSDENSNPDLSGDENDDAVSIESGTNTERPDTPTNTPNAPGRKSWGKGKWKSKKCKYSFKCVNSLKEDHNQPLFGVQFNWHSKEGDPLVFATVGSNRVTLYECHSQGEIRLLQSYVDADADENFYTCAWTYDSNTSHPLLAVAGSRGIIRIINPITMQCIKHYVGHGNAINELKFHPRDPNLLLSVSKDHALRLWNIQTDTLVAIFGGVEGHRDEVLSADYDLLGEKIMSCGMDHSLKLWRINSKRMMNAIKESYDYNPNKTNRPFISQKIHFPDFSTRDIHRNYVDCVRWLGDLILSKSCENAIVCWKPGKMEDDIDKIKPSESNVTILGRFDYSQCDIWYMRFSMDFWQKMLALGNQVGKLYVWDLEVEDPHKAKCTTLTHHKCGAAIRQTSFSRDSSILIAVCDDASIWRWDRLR
Sequence of biotinylated EED and His-VHL (P40337 1-154): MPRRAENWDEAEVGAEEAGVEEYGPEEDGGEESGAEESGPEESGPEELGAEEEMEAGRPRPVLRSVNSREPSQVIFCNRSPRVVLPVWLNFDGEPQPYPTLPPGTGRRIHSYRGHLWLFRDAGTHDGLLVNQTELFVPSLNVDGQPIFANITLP
Sequence of EED (O75530 whole entry): as the sequence (O75530 whole entry, the tested form may be a part) above
Sequence of His-tagged EED (O75530 whole entry): as the sequence (O75530 whole entry, the tested form may be a part) above

With `CC(C)C[C@@H](C=O)NC(=O)[C@H](CC(C)C)NC(=O)[C@H](CC(C)C)NC(=O)OCc1ccccc1` [MG132] (Cbz-Leu-Leu-Leu-aldehyde), the “Effect of proteasome inhibitor pretreatment on UNC7700 mediated PRC2 degradation” value in [1] (added prior to UNC7700 cell treatment) is on record as “blocks PRC2 degradation”.

Consider `Cc1ncsc1-c1ccc(CNC(=O)[C@@H]2C[C@@H](O)CN2C(=O)[C@@H](NC(=O)C2CC(NC(=O)c3ccc(-c4cnc(NCc5ccco5)n5cnnc45)cc3)C2)C(C)(C)C)cc1` (stereo partly drawn) [UNC7700], for which the “EZH2^WT/EZH2^Y641N Dmax” value in the data set with EZH2^WT/EZH2^Y641N [2] came to 86%. Moreover, on His-tagged EED, the “EED binding (TR-FRET IC50)” value is recorded as “equally potent binders of EED”. The “Reduction of cell growth compared to DMSO” value (shortened to “Reduction of cell growth”) in the data set with DB cells [3] is 46%. Besides, the EC50 with DB cells [3] (read-out: Proliferation EC50 after 9 days, 0.01 – 10 μM, 9 days) turned out to be 2600 ± 1900 nM. Further, the EC50 with DB cells [3] (read-out: Proliferation EC50 after 12 days, 0.01 – 10 μM, 12 days) amounted to 790 ± 530 nM. Also, the “SUZ12 Dmax” value in the data set on SUZ12 was 44%. Also, in the data set with H3K27me3, the “Decrease in H3K27me3 levels” value is on record as 85%. The “EED Dmax” value at EED (% degradation at 3 μM after 24 hr) was determined as 84%. Besides, the DC50 on EED (read-out: EED DC50, 24 hr, dose response 0.01–3 μM, western blot) was found to be 111 nM. The “Degradation of EED and EZH2^WT/EZH2^Y641N at 96 hr” value in [1] is “complete degradation of EED and EZH2^WT/EZH2^Y641N”. The Caco-2 permeability entry in the data set on Caco-2 is listed as “below the limit of detection of the assay”. Further, the “Percent recovery in Caco-2 assay” value with Caco-2 (from the donor compartment, cell lysate, and assay well) is on record as 79–106%. For the same molecule, the “Loss in cell viability” value in the data set with DB cells [4] was about 30%. Also, in data set [5], the “PROTAC concentration at maximum peak height of ternary complex TR-FRET signal” value was “around 1 μM” and the “Ternary complex TR-FRET signal, in words” value is “much weaker compared to UNC6852”.

Turning to `Cc1ncsc1-c1ccc(CNC(=O)[C@@H]2C[C@@H](O)CN2C(=O)[C@@H](NC(=O)CCCNC(=O)c2ccc(-c3cnc(NCc4ccco4)n4cnnc34)cc2)C(C)(C)C)cc1` [UNC6852], the “Reduction of cell growth” value in the data set with DB cells [3] is listed as 8%. Further, the Solubility entry in [6] is “poor solubility observed above this concentration”. For the same molecule, in the data set with H3K27me3, the “Decrease in H3K27me3 levels, in words” value is reported as “only a small decrease in H3K27me3 levels”. The DC50 with EZH2^WT/EZH2^Y641N [7] is 670 ± 240 nM. Also, in [1], the “Degradation of EED and EZH2^WT/EZH2^Y641N at 96 hr” value was “substantial degradation of EED and EZH2^WT/EZH2^Y641N”. In addition, in [5], the “PROTAC concentration at maximum peak height of ternary complex TR-FRET signal” value is reported as “around 1 μM” and the “Ternary complex TR-FRET signal, in words” value is “signs of a bell-shaped curve”.

In the case of `CCCc1cc(C)[nH]c(=O)c1CNC(=O)c1cc(-c2ccc(N3CCN(C(C)C)CC3)nc2)cc2c1cnn2C(C)C` [UNC1999], the “Reduction of cell growth” value with DB cells [3] is 28%. Besides, the “Decrease in H3K27me3 levels” value in the data set on H3K27me3 was determined as 76%.

Regarding `CS(=O)(=O)c1ccc(-c2cnc(NCc3ccco3)n3cnnc23)cc1` [EED226], in the data set with DB cells [3], the “Reduction of cell growth” value was 24%. Besides, the “Decrease in H3K27me3 levels” value with H3K27me3 came out at 63%.

Regarding `Cc1ncsc1-c1ccc(CNC(=O)[C@H]2C[C@@H](O)CN2C(=O)[C@@H](NC(=O)CCCNC(=O)c2ccc(-c3cnc(NCc4ccco4)n4cnnc34)cc2)C(C)(C)C)cc1` [UNC7043], the “Ternary complex TR-FRET signal, in words” value in data set [5] is on record as “do not show any increase in FRET signal”.

Consider `Cc1cc(C)c(CNC(=O)c2cc(-c3ccc(N4CCN(CCNC(=O)CC56CC7CC(CC(C7)C5)C6)CC4)nc3)cc3c2cnn3C(C)C)c(=O)[nH]1` [MS1943], for which the “Tumor growth in vivo” value in the data set with tumor growth is “suppresses tumor growth in vivo”. The “Anti-proliferative effect in TNBC cells” value in data set [8] is on record as “anti-proliferative”.
